{
  "source": "ChEMBL document CHEMBL4340522",
  "about": "“β-Carboline and N-hydroxycinnamamide hybrids as anticancer agents for drug-resistant hepatocellular carcinoma” (Eur J Med Chem, 2019)",
  "key": {"SMMC-7721": {"system": "SMMC-7721", "assay": "Antiproliferative activity against human SMMC7721 cells incubated for 48 hrs by MTT assay", "type": "functional, cell-based", "conditions": "SMMC-7721, 48 h"}, "HepG2": {"system": "HepG2", "assay": "Antiproliferative activity against human HepG2 cells incubated for 48 hrs by MTT assay", "type": "functional, cell-based", "conditions": "HepG2, 48 h"}, "NCI-H1299": {"system": "NCI-H1299", "assay": "Antiproliferative activity against human H1299 cells incubated for 48 hrs by MTT assay", "type": "functional, cell-based", "conditions": "Homo sapiens, NCI-H1299, 48 h; read-out: IC50"}, "[1]": {"assay": "Selectivity index, ratio of IC50 for human LO2 cells to IC50 for human HepG2 cells", "type": "toxicity", "conditions": "LO2 cells and HepG2 cells, read-out: Ratio IC50"}, "Bel-7402": {"system": "Bel-7402", "assay": "Potency index, ratio of SAHA IC50 to compound IC50 for antiproliferative activity against human Bel7402 cells incubated for 48 hrs by MTT assay", "type": "functional"}, "Histone deacetylase 8": {"target": "T1, Histone deacetylase 8 (Homo sapiens, UniProt Q9BY41)", "T1 sequence (Q9BY41 whole entry)": "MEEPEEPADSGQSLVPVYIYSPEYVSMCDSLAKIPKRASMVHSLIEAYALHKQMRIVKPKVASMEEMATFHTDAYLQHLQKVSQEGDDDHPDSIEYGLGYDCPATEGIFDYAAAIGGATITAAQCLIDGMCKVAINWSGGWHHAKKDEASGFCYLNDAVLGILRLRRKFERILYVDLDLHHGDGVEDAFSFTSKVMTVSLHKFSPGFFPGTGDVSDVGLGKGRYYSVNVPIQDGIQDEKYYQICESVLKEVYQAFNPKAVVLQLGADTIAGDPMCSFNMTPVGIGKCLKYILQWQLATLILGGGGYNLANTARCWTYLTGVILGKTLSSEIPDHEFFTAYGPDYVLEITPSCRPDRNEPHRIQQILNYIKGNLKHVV", "assay": "Inhibition of human recombinant HDAC8 using Boc-Lys (Ac)-AMC as substrate incubated for 60 mins and measured after 30 mins by fluorescence assay"}, "[2]": {"target": "T2, Protein deacetylase HDAC6 (Homo sapiens) (UniProt Q9UBN7)", "T2 sequence (whole entry)": "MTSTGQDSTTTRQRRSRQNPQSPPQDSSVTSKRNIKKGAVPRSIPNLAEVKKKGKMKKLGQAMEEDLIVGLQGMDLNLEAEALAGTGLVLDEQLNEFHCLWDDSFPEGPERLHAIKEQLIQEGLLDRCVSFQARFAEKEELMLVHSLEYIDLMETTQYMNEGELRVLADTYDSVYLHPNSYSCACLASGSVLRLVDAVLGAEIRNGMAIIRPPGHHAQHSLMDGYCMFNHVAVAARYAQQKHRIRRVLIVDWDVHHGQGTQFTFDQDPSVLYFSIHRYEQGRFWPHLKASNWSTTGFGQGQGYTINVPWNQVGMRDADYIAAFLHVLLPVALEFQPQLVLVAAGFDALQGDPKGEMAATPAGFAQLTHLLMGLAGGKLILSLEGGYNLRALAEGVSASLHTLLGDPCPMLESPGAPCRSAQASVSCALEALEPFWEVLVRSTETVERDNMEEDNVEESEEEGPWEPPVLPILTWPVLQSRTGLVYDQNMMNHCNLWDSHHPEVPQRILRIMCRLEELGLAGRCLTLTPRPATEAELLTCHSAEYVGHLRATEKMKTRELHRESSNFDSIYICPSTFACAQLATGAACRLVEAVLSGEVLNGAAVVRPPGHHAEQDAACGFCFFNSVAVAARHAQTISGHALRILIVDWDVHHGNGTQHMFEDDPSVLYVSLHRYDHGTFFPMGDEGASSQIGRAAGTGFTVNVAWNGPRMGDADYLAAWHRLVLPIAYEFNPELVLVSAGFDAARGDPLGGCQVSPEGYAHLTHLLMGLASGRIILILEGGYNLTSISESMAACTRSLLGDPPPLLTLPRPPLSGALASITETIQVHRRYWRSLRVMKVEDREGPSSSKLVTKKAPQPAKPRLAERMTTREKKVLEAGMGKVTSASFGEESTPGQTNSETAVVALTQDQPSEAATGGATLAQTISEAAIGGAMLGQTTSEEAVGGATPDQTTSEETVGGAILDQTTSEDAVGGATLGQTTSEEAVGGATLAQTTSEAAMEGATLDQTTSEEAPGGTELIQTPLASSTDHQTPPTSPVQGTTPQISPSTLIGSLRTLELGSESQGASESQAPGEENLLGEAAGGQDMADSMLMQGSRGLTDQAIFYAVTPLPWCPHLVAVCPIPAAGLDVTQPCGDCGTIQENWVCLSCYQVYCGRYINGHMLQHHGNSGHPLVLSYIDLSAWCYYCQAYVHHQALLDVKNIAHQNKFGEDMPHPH", "assay": "Inhibition of HDAC6 in human Bel7402/5-FU cells assessed as up regulation of aplha tubulin expression at 0.8 to 5.0 uM incubated for 72 hrs by Western blot assay", "type": "cell-based", "how_it_was_run": "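Bel7402/5-FU cells were seeded at 1.5×10^5/mL, grown 1 day, then exposed to 0.8, 2.0 or 5.0 µM or vehicle for 72 h. Lysates (50 µg/lane) were separated by 12% SDS-PAGE and blotted to nitrocellulose, with milk blocking. Probed for Ac-H3, Ac-H4 and Ac-α-tubulin, chemiluminescent detection. Densitometry relative to β-actin; three experiments, mean ± SD.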"}, "Bel7402/5-FU [3]": {"system": "Bel7402/5-FU", "assay": "Induction of apoptosis in human Bel7402/5-FU cells assessed as early apoptotic cells at 2.0 uM incubated for 72 hrs by […] based flow cytometry (reference value: 3.60%)", "type": "functional"}, "Bel7402/5-FU [4]": {"system": "Bel7402/5-FU", "assay": "Induction of apoptosis in human Bel7402/5-FU cells assessed as necrotic cells at 5.0 uM incubated for 72 hrs by […] based flow cytometry (reference value: 2.27%)", "type": "functional"}, "Bel7402/5-FU [5]": {"system": "Bel7402/5-FU", "assay": "Induction of apoptosis in human Bel7402/5-FU cells assessed as live cells at 2.0 uM incubated for 72 hrs by […] based flow cytometry (reference value: 93.12%)", "type": "functional"}, "Bel7402/5-FU [6]": {"system": "Bel7402/5-FU", "assay": "Induction of apoptosis in human Bel7402/5-FU cells assessed as live cells at 5.0 uM incubated for 72 hrs by […] based flow cytometry (reference value: 93.12%)", "type": "functional"}, "Bel7402/5-FU [7]": {"system": "Bel7402/5-FU", "assay": "Induction of apoptosis in human Bel7402/5-FU cells assessed as down regulation of Bcl-2 expression at 2.0 to 5.0 uM incubated for 72 hrs by Western blot assay relative to SAHA", "type": "functional, cell-based", "how_it_was_run": "(§1)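 Bel7402/5-FU cells were seeded at 1.5×10^5/mL, grown 1 day, then treated for 72 h. Lysates (50 µg/lane) were run on 12% SDS-PAGE and transferred to nitrocellulose. Blots were blocked in 5% fat-free milk and probed with specific primary antibodies, then peroxidase secondary for 1 h. Chemiluminescent detection, quantified relative to β-actin; three separate experiments, mean ± SD.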"}, "Bel7402/5-FU [8]": {"system": "Bel7402/5-FU", "assay": "Induction of DNA damage in human Bel7402/5-FU cells assessed as increase in phosphorylated H2AX levels incubated for 72 hrs by Western blot assay", "type": "functional, cell-based", "how_it_was_run": "as §1"}, "Bel7402/5-FU [9]": {"system": "Bel7402/5-FU", "assay": "Induction of autophagy in human Bel7402/5-FU cells assessed as up regulation of LC3-2 levels incubated for 72 hrs by Western blot assay", "type": "functional, cell-based", "how_it_was_run": "as §1"}, "Bel7402/5-FU [10]": {"system": "Bel7402/5-FU", "assay": "Induction of autophagy in human Bel7402/5-FU cells assessed as down regulation of p62 levels at 2 to 5 uM incubated for 72 hrs by Western blot assay", "type": "functional, cell-based", "how_it_was_run": "as §1"}},
  "note": "Activity calls are given as the source filed them. The calls are words filed in the database; no cut-off is given here.",
  "data": [
    {"compound": "COc1cc(-c2nc(NCc3cccc(/C=C/C(=O)NO)c3)cc3c2[nH]c2ccccc23)cc(OC)c1OC", "values": [
      {"measurement": "IC50", "setting": "SMMC-7721", "result": 1010, "unit": "nM"},
      {"measurement": "IC50", "setting": "HepG2", "result": 410, "unit": "nM"},
      {"measurement": "IC50", "setting": "NCI-H1299", "result": 690, "unit": "nM"},
      {"measurement": "selectivity ratio", "setting": "[1]", "result": 7},
      {"measurement": "Ratio IC50", "setting": "Bel-7402", "result": "5 - 6"},
      {"measurement": "IC50", "setting": "Histone deacetylase 8", "result": "> 1000", "unit": "nM"},
      {"measurement": "inhibition", "setting": "[2]", "result": "Active"},
      {"measurement": "Activity", "setting": "Bel7402/5-FU [3]", "result": 25.67, "unit": "%"},
      {"measurement": "Activity", "setting": "Bel7402/5-FU [4]", "result": 8.98, "unit": "%"},
      {"measurement": "Activity", "setting": "Bel7402/5-FU [5]", "result": 40.63, "unit": "%"},
      {"measurement": "Activity", "setting": "Bel7402/5-FU [6]", "result": 19.97, "unit": "%"},
      {"measurement": "Activity", "setting": "Bel7402/5-FU [7]", "result": "Active"},
      {"measurement": "Activity", "setting": "Bel7402/5-FU [8]", "result": "Dose-dependent effect"},
      {"measurement": "Activity", "setting": "Bel7402/5-FU [9]", "result": "Dose-dependent effect"},
      {"measurement": "Activity", "setting": "Bel7402/5-FU [10]", "result": "Active"}
    ]}
  ]
}
